Experimental data from ChEMBL document CHEMBL1123393, “5-HT1 and 5-HT2 binding characteristics of 1-(2,5-dimethoxy-4-bromophenyl)-2-aminopropane analogues” (J Med Chem, 1986).

Tests used:
[1] = target: Serotonin 2 (5-HT2) receptor (Rattus norvegicus, UniProt P30994+P08909+P14842); assay: Displacement of [3H]ketanserin from rat prefrontal cortex 5-hydroxytryptamine 2 receptor; format: tissue-based
How it was run: (§1)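 Rat prefrontal cortex (female Sprague-Dawley, ca. 200 g) homogenate, 4 mg wet weight tissue per tube, in 50 mM Tris, 5 mM MgCl2, 0.5 mM EDTA (pH 7.4 at 37 °C). Radioligand 2 nM [3H]-5-HT for 5-HT1 or 0.4 nM [3H]ketanserin for 5-HT2. Nonspecific binding with 1 μM 5-HT or 1 μM cinanserin. Filtration, scintillation counting. IC50 from a 23-point curve in triplicate by nonlinear fit; Ki by Cheng-Prusoff.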

[2] = target: Serotonin 1 (5-HT1) receptor (Rattus norvegicus, UniProt P28564+P30940+P19327+P28565); assay: Binding affinity for 5-hydroxytryptamine 1 receptor of rat prefrontal cortex; format: tissue-based; how it was run: as §1
Rattus norvegicus [3] = assay: DOM appropriate responding in percent when compound administered at 11 mg/kg; format: functional
How it was run: (§2)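 Rats trained to discriminate DOM (1.0 mg/kg ip, 15-min presession interval) from saline on two levers. Test doses given ip. Percent of responses on the DOM-appropriate lever recorded during a 2.5-min extinction session.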

Rattus norvegicus [4] = assay: Number of animals responding to the drug 10 (mg/kg) out of 3 animals tested; format: functional
Rattus norvegicus [5] = assay: Number of animals responding to the drug 12 (mg/kg) out of 3 animals tested; format: functional
Rattus norvegicus [6] = assay: Number of animals responding to the drug 5 (mg/kg) out of 4 animals tested; format: functional
Rattus norvegicus [7] = assay: DOM appropriate responses per min when compound administered at 5 mg/kg; format: functional
How it was run: (§3)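 DOM (1.0 mg/kg ip) versus saline two-lever discrimination in food-restricted male Sprague-Dawley rats. Test doses given ip with a 15-min presession interval. Response rate (responses/min) measured during a 2.5-min extinction test session.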

Rattus norvegicus [8] = assay: DOM appropriate responding in percent when compound administered at 10 mg/kg; format: functional; how it was run: as §2
Rattus norvegicus [9] = assay: Number of animals responding to the drug 13 (mg/kg) out of 3 animals tested (second group of 3 animals); 1/3; format: functional
Rattus norvegicus [10] = assay: DOM appropriate responses per min when compound administered at 10 mg/kg; format: functional; how it was run: as §3
Rattus norvegicus [11] = assay: DOM appropriate responses per min when compound administered at 2 mg/kg; format: functional; how it was run: as §3
Rattus norvegicus [12] = assay: Number of animals responding to the drug 11 (mg/kg) out of 3 animals tested; format: functional
Rattus norvegicus [13] = assay: DOM appropriate responses per min when compound administered at 11 mg/kg; format: functional; how it was run: as §3
Rattus norvegicus [14] = assay: DOM appropriate responding in percent when compound administered at 5 mg/kg; format: functional; how it was run: as §2
Rattus norvegicus [15] = assay: DOM appropriate responding in percent when compound administered at 2 mg/kg; format: functional; how it was run: as §2
Rattus norvegicus [16] = assay: DOM appropriate responding in percent when compound administered at 12 mg/kg; format: functional; how it was run: as §2
Rattus norvegicus [17] = assay: Number of animals responding to the drug 13 (mg/kg) out of 3 animals tested; format: functional
Rattus norvegicus [18] = assay: Number of animals responding to the drug 2 (mg/kg) out of 4 animals tested; format: functional
Rattus norvegicus [19] = assay: DOM appropriate responses per min when compound administered at 12 mg/kg; format: functional; how it was run: as §3
Rattus norvegicus [20] = assay: DOM appropriate responding in percent when compound administered at 1.8 mg/kg; format: functional; how it was run: as §2
Rattus norvegicus [21] = assay: Number of animals responding to the drug 0.5 (mg/kg) out of 3 animals tested; format: functional
Rattus norvegicus [22] = assay: DOM appropriate responses per min when compound administered at 0.5 mg/kg; format: functional; how it was run: as §3
Rattus norvegicus [23] = assay: Number of animals responding to the drug 1.2 (mg/kg) out of 3 animals tested; format: functional
Rattus norvegicus [24] = assay: DOM appropriate responding in percent when compound administered at 0.5 mg/kg; format: functional; how it was run: as §2
Rattus norvegicus [25] = assay: DOM appropriate responding in percent when compound administered at 1.2 mg/kg; format: functional; how it was run: as §2
Rattus norvegicus [26] = assay: DOM appropriate responses per min when compound administered at 1.2 mg/kg; format: functional; how it was run: as §3
Rattus norvegicus [27] = assay: DOM appropriate responses per min when compound administered at 1.8 mg/kg; format: functional; how it was run: as §3
Rattus norvegicus [28] = assay: Concentration required to produce DOM like response when administered in rats; format: functional
How it was run: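 Six male Sprague-Dawley rats, food-restricted to about 80% of free-feeding weight, trained on two-lever drug discrimination: DOM HCl 1.0 mg/kg ip versus saline, 15 min pre-session. Test drug given ip before a 2.5-min extinction test.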

Rattus norvegicus [29] = assay: Number of animals responding to the drug 1.8 (mg/kg) out of 3 animals tested; format: functional

What does the source list for `COc1cc(CC(C)N)ccc1Br` (centres undefined)?
Ki [1]: > 25000 nM; Ki [2]: > 25000 nM

With `CC(N)Cc1ccc(Br)cc1` (centres undefined) as the molecule, how does the Ki [1] read?
The Ki was 4650 nM.

And the Ki [2]?
The Ki was 2830 nM.

Which Activity (Rattus norvegicus [3]) does the source give for `COc1cc(Br)ccc1CC(C)N` (centres undefined) here?
The Activity was 17%.

And the Activity (Rattus norvegicus [4])?
The Activity was 3.

And the Ki [1]?
The Ki was 4870 nM.

What about the Activity (Rattus norvegicus [5]) of the same molecule?
The Activity was 2.

And the Activity (Rattus norvegicus [6])?
Its Activity is 3.

What about the Response (Rattus norvegicus [7]) of the same molecule?
The Response was 14.9 min.

And the Activity (Rattus norvegicus [8])?
Its Activity is 8%.

What about the Activity (Rattus norvegicus [9]) of the same molecule?
The Activity was 1.

What about the Response (Rattus norvegicus [10]) of the same molecule?
The Response was 4.5 min.

And the Response (Rattus norvegicus [11])?
The Response was 16.3 min.

And the Activity (Rattus norvegicus [12])?
Its Activity is 3.

And the Response (Rattus norvegicus [13])?
Its Response is 3.3 min.

What about the Ki [2] of the same molecule?
The Ki was 2900 nM.

And the Activity (Rattus norvegicus [14])?
The Activity was 15%.

What about the Activity (Rattus norvegicus [15]) of the same molecule?
Its Activity is 14%.

And the Activity (Rattus norvegicus [16])?
Its Activity is 65%.

What about the Activity (Rattus norvegicus [17]) of the same molecule?
Its Activity is 1.

What about the Activity (Rattus norvegicus [18]) of the same molecule?
Its Activity is 4.

And the Response (Rattus norvegicus [19])?
The Response was 2.8 min.

For `COc1cccc(CC(C)N)c1` (racemic), which Ki [1] is on record?
Its Ki is 7850 nM.

And the Ki [2]?
Its Ki is 2660 nM.

For `COc1cc(C[C@@H](C)N)c(OC)cc1I`, which Ki [1] is on record?
The Ki was 9.9 nM.

And the Ki [2]?
Its Ki is 2290 nM.

Which results are given for `COc1cc(CC(C)N)c(OC)cc1I` (centres undefined)?
Activity (Rattus norvegicus [20]): 93%; Ki [1]: 35 nM; Activity (Rattus norvegicus [21]): 3; Response (Rattus norvegicus [22]): 12.2 min; Activity (Rattus norvegicus [23]): 3; Activity (Rattus norvegicus [24]): 14%; Activity (Rattus norvegicus [25]): 43%; Response (Rattus norvegicus [26]): 16.9 min; Ki [2]: 920 nM; Response (Rattus norvegicus [27]): 7.8 min; ED50 (Rattus norvegicus [28]): 0.99 mg/kg; Activity (Rattus norvegicus [29]): 3
